Columns and labels:
NIH3T3 [1] = assay: Cytoprotective activity against GOX-induced cytotoxicity in mouse NIH/3T3 cells assessed as decrease in LDH release treated for 5 hrs with 15 mU/ml GOX challenge by spectrophotometric method; format: functional, cell-based
NIH3T3 [2] = assay: Cytoprotective activity against GOX-induced oxidative stress in mouse NIH/3T3 cells assessed as cell survival at 0.1 uM treated for 5 hrs with 15 mU/ml GOX challenge by MTT assay (reference value: 42.71 +/- 2.10%); format: functional; conditions: NIH3T3, 5 h, read-out: Survival
NIH3T3 [3] = assay: Cytoprotective activity against GOX-induced cytotoxicity in mouse NIH/3T3 cells assessed as LDH release at 10 uM treated for 5 hrs with 15 mU/ml GOX challenge by spectrophotometric method (reference value: 63.34 +/- 1.85%); format: functional
NIH3T3 [4] = assay: Cytoprotective activity against GOX-induced oxidative stress in mouse NIH/3T3 cells assessed as increase in cell survival treated for 5 hrs with 15 mU/ml GOX challenge by MTT assay; format: functional, cell-based
Procedure, shortened: (§1)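 Cells plated at 7×10^4 per well; next day exposed for 5 h to compound (0.1–100 μM) with 15 mU/ml glucose oxidase in growth medium. Viability expressed relative to GOX-free cells; α-tocopherol positive control.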

Hep 3B2 [5] = assay: Proliferative activity against human Hep3B cells assessed as cell viability at 0.1 uM after 4 days by cell counting method relative to control; format: functional; conditions: 96 h, read-out: Activity
Procedure, shortened: (§2)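 Hep3B kept in DMEM/10% FBS, 37°C, 5% CO2, then seeded at 1×10^5 cells/ml in medium containing compound (0.1–100 μM; DMSO-only control) in monolayer. Cells were checked daily by microscope for attachment and morphology, and counted after 4 days, in triplicate, in three independent experiments. Counts are given as % of the 0 μM group.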

Hep 3B2 [6] = assay: Cytoprotective activity against GOX-induced cytotoxicity in human Hep3B cells assessed as LDH release at 10 uM treated for 5 hrs with 15 mU/ml GOX challenge by spectrophotometric method (reference value: 60.94 +/- 1.18%); format: functional
Hep 3B2 [7] = assay: Proliferative activity against human Hep3B cells assessed as cell viability at 1 uM after 4 days by cell counting method relative to control; format: functional; conditions: 96 h, read-out: Activity; procedure, shortened: as §2
Hep 3B2 [8] = assay: Cytoprotective activity against GOX-induced cytotoxicity in human Hep3B cells assessed as LDH release at 1 uM treated for 5 hrs with 15 mU/ml GOX challenge by spectrophotometric method (reference value: 60.94 +/- 1.18%); format: functional
Hep 3B2 [9] = assay: Cytoprotective activity against GOX-induced oxidative stress in human Hep3B cells assessed as increase in cell survival treated for 5 hrs with 15 mU/ml GOX challenge by MTT assay; format: functional, cell-based; procedure, shortened: as §1
NIH3T3 [10] = assay: Cytoprotective activity against GOX-induced oxidative stress in mouse NIH/3T3 cells assessed as cell survival at 10 uM treated for 5 hrs with 15 mU/ml GOX challenge by MTT assay (reference value: 42.71 +/- 2.10%); format: functional; conditions: NIH3T3, 5 h, read-out: Survival
NIH3T3 [11] = assay: Cytoprotective activity against GOX-induced oxidative stress in mouse NIH/3T3 cells assessed as cell survival at 1 uM treated for 5 hrs with 15 mU/ml GOX challenge by MTT assay (reference value: 42.71 +/- 2.10%); format: functional; conditions: NIH3T3, 5 h, read-out: Survival
Hep 3B2 [12] = assay: Proliferative activity against human Hep3B cells assessed as cell viability at 10 uM after 4 days by cell counting method relative to control; format: functional; conditions: 96 h, read-out: Activity; procedure, shortened: as §2
Hep 3B2 [13] = assay: Proliferative activity against human Hep3B cells assessed as cell viability at 100 uM after 4 days by cell counting method relative to control; format: functional; conditions: 96 h, read-out: Activity; procedure, shortened: as §2
Hep 3B2 [14] = assay: Cytoprotective activity against GOX-induced oxidative stress in human Hep3B cells assessed as cell survival at 1 uM treated for 5 hrs with 15 mU/ml GOX challenge by MTT assay (reference value: 41.51 +/- 1.39%); format: functional; conditions: read-out: Survival
Hep 3B2 [15] = assay: Cytoprotective activity against GOX-induced oxidative stress in human Hep3B cells assessed as cell survival at 0.1 uM treated for 5 hrs with 15 mU/ml GOX challenge by MTT assay (reference value: 41.51 +/- 1.39%); format: functional; conditions: read-out: Survival
Hep 3B2 [16] = assay: Cytoprotective activity against GOX-induced cytotoxicity in human Hep3B cells assessed as LDH release at 100 uM treated for 5 hrs with 15 mU/ml GOX challenge by spectrophotometric method (reference value: 60.94 +/- 1.18%); format: functional
Hep 3B2 [17] = assay: Cytotoxicity against human Hep3B cells assessed as effect on cell morphology at 0.1 to 100 uM measured every day during 4 days incubation period by microscopic method; format: cell-based; conditions: hep 3b2, 96 h; procedure, shortened: as §2
Hep 3B2 [18] = assay: Cytoprotective activity against GOX-induced cytotoxicity in human Hep3B cells assessed as decrease in LDH release treated for 5 hrs with 15 mU/ml GOX challenge by spectrophotometric method; format: functional, cell-based
Hep 3B2 [19] = assay: Cytotoxicity against human Hep3B cells assessed as effect on cell attachment at 0.1 to 100 uM measured every day during 4 days incubation period by microscopic method; format: cell-based; conditions: hep 3b2, 96 h; procedure, shortened: as §2
NIH3T3 [20] = assay: Cytoprotective activity against GOX-induced cytotoxicity in mouse NIH/3T3 cells assessed as LDH release at 1 uM treated for 5 hrs with 15 mU/ml GOX challenge by spectrophotometric method (reference value: 63.34 +/- 1.85%); format: functional
Hep 3B2 [21] = assay: Cytoprotective activity against GOX-induced cytotoxicity in human Hep3B cells assessed as LDH release at 0.1 uM treated for 5 hrs with 15 mU/ml GOX challenge by spectrophotometric method (reference value: 60.94 +/- 1.18%); format: functional
Hep 3B2 [22] = assay: Cytoprotective activity against GOX-induced oxidative stress in human Hep3B cells assessed as cell survival at 100 uM treated for 5 hrs with 15 mU/ml GOX challenge by MTT assay (reference value: 41.51 +/- 1.39%); format: functional; conditions: read-out: Survival
NIH3T3 [23] = assay: Cytoprotective activity against GOX-induced oxidative stress in mouse NIH/3T3 cells assessed as cell survival at 100 uM treated for 5 hrs with 15 mU/ml GOX challenge by MTT assay (reference value: 42.71 +/- 2.10%); format: functional; conditions: NIH3T3, 5 h, read-out: Survival
NIH3T3 [24] = assay: Cytoprotective activity against GOX-induced cytotoxicity in mouse NIH/3T3 cells assessed as LDH release at 100 uM treated for 5 hrs with 15 mU/ml GOX challenge by spectrophotometric method (reference value: 63.34 +/- 1.85%); format: functional
NIH3T3 [25] = assay: Cytoprotective activity against GOX-induced cytotoxicity in mouse NIH/3T3 cells assessed as LDH release at 0.1 uM treated for 5 hrs with 15 mU/ml GOX challenge by spectrophotometric method (reference value: 63.34 +/- 1.85%); format: functional
Hep 3B2 [26] = assay: Cytoprotective activity against GOX-induced oxidative stress in human Hep3B cells assessed as cell survival at 10 uM treated for 5 hrs with 15 mU/ml GOX challenge by MTT assay (reference value: 41.51 +/- 1.39%); format: functional; conditions: read-out: Survival
Hep 3B2 [27] = assay: Proliferative activity against human Hep3B cells assessed as cell viability after 4 days by cell counting method; format: functional, cell-based; procedure, shortened: as §2

| Structure (SMILES) | Activity (NIH3T3 [1]) | viability at 0.1 µM (NIH3T3 [2]) | Activity (NIH3T3 [3]) | Activity (NIH3T3 [4]) | viability at 0.1 µM (Hep 3B2 [5]) | Activity (Hep 3B2 [6]) | viability at 1 µM (Hep 3B2 [7]) | Activity (Hep 3B2 [8]) | Activity (Hep 3B2 [9]) | viability at 10 µM (NIH3T3 [10]) | viability at 1 µM (NIH3T3 [11]) | viability at 10 µM (Hep 3B2 [12]) | viability at 100 µM (Hep 3B2 [13]) | viability at 1 µM (Hep 3B2 [14]) | viability at 0.1 µM (Hep 3B2 [15]) | Activity (Hep 3B2 [16]) | Activity (Hep 3B2 [17]) | Activity (Hep 3B2 [18]) | Activity (Hep 3B2 [19]) | Activity (NIH3T3 [20]) | also measured |
| --- | --- | --- | --- | --- | --- | --- | --- | --- | --- | --- | --- | --- | --- | --- | --- | --- | --- | --- | --- | --- | --- |
| CO[C@H]1c2c(ccc3ccc(=O)oc23)O[C@@H]1C(C)(C)O | Dose-dependent effect | 69% | 4.2% | Dose-dependent effect | 106% | 5.66% | 118% | 10.56% | Dose-dependent effect | 118% | 93% | 147% | 163% | 87.1% | 69.2% | 2.59% | Non-Toxic | Dose-dependent effect | Non-Toxic | 6.59% | Activity (Hep 3B2 [21]): 14.07%; viability at 100 µM (Hep 3B2 [22]): 112%; viability at 100 µM (NIH3T3 [23]): 129%; Activity (NIH3T3 [24]): 1.89%; Activity (NIH3T3 [25]): 15.41%; viability at 10 µM (Hep 3B2 [26]): 100%; Activity (Hep 3B2 [27]): Dose-dependent effect |
| C=C(C)[C@H]1CC[C@](C)([C@@H](O)Cc2c(O)ccc(C(=O)/C=C/c3ccc(O)cc3)c2O)O1 (racemic) | Dose-dependent effect | 44.9% | 15.76% | Dose-dependent effect | 100% | 14.03% | 101% | 20.91% | Dose-dependent effect | 66.4% | 61.4% | 102% | 116% | 60.5% | 45.2% | 6.99% | Non-Toxic | Dose-dependent effect | Non-Toxic | 20.91% | Activity (Hep 3B2 [21]): 26.09%; viability at 100 µM (Hep 3B2 [22]): 76.8%; viability at 100 µM (NIH3T3 [23]): 81.8%; Activity (NIH3T3 [24]): 6.22%; Activity (NIH3T3 [25]): 28.31%; viability at 10 µM (Hep 3B2 [26]): 65.4%; Activity (Hep 3B2 [27]): Dose-dependent effect |
| O=C(/C=C/c1ccc(O)cc1)c1ccc(O)cc1O [ISOLIQUIRITIGENIN] | Dose-dependent effect | 44.8% | 22.67% | Dose-dependent effect | 101% | 21.06% | 103% | 24.29% | Dose-dependent effect | 71.9% | 59.2% | 109% | 126% | 62.9% | 41.9% | 10.1% | Non-Toxic | Dose-dependent effect | Non-Toxic | 26.03% | Activity (Hep 3B2 [21]): 27.14%; viability at 100 µM (Hep 3B2 [22]): 75.3%; viability at 100 µM (NIH3T3 [23]): 82.9%; Activity (NIH3T3 [24]): 8.85%; Activity (NIH3T3 [25]): 44.26%; viability at 10 µM (Hep 3B2 [26]): 66.2%; Activity (Hep 3B2 [27]): Dose-dependent effect |
| O=C1CC(c2ccc(O)cc2)Oc2cc(O)ccc21 (racemic) | Dose-dependent effect | 74.1% | 5.51% | Dose-dependent effect | 100% | 4.93% | 104% | 6.83% | Dose-dependent effect | 111% | 88.4% | 112% | 135% | 88.4% | 70.7% | 3.82% | Non-Toxic | Dose-dependent effect | Non-Toxic | 7.85% | Activity (Hep 3B2 [21]): 11.57%; viability at 100 µM (Hep 3B2 [22]): 112%; viability at 100 µM (NIH3T3 [23]): 126%; Activity (NIH3T3 [24]): 2.63%; Activity (NIH3T3 [25]): 18.42%; viability at 10 µM (Hep 3B2 [26]): 98.8%; Activity (Hep 3B2 [27]): Dose-dependent effect |

From ChEMBL document CHEMBL4020804, “Minor phenolics from Angelica keiskei and their proliferative effects on Hep3B cells” (Bioorg Med Chem Lett, 2017)
